# Reference: publication PMC6656587 (Bioorganic chemistry, 2019)
# pIC50: −log10 of the molar value.
# Experiments:
# PAM212 keratinocytes = assay: PAM212 keratinocyte growth inhibition with UVA light; type: cell-based, mouse; conditions: plus UVA light
# [1] = test system: MCF-7 breast carcinoma cell line; conditions: read-out: IC50, phototoxicity; cited from earlier work
# [2] = known measured logP used in the discussion; ref not given; cited from earlier work
# plasmid pZeoSV DNA = assay: Plasmid DNA nicking and unwinding assay with UVA light; type: biochemical; conditions: for Percentage of nicked plasmid: neutral agarose gels
# Method in brief: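 pZeoSV plasmid (75 ng per 10 μL) in TE buffer (10 mM Tris–HCl, 1 mM EDTA, pH 8), with test compound added from a 100× DMSO concentrate. UVA (320–400 nm) was given as for the cell cultures: 2.4 mW/cm2, 1.28 J/cm2. Aliquots taken before and after UVA were run on 1.2% neutral (Tris-acetate-EDTA) or alkaline agarose and stained with ethidium bromide. Percent nicked plasmid came from band image analysis.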
# [3] = Solubility maximum under the assay's conditions; type: physicochemical; conditions: 37 °C, plasma or biological fluid, kinetic from dmso stock
smiles,measurement,setting,value
"O=c1ccc2ccc(O)cc2o1 [Compound 1, umbelliferone]",photo-activity on keratinocyte growth (in words),PAM212 keratinocytes,no activity
same,pIC50,[1],3.32
"Cc1cc(=O)oc2c(C)c(O)ccc12 [Compound 12, 4,8-dimethyl-7-hydroxycoumarin]",logP,[2],2.1
"Cc1c(F)c(=O)oc2c(C)c(O)ccc12 [Compound 68, 3-fluoro-4,8-dimethyl-7-hydroxycoumarin]",photo-activity on keratinocyte growth (in words),PAM212 keratinocytes,no activity
"O=c1cc(C(F)(F)F)c2ccc(O)cc2o1 [Compound 47, 4-trifluoromethyl-7-hydroxycoumarin]",photo-activity on keratinocyte growth (in words),PAM212 keratinocytes,inactive
"Cc1c(I)c(=O)oc2c(C)c(O)ccc12 [Compound 71, 3-Iodo-4,8-dimethyl-7-hydroxycoumarin]",Percentage of nicked plasmid,plasmid pZeoSV DNA; 1 μM coumarin plus UVA light,6.8%
same,Percentage of nicked plasmid,plasmid pZeoSV DNA; 10 μM coumarin plus UVA light,80.2%
same,Percentage of nicked plasmid,plasmid pZeoSV DNA; 100 μM coumarin plus UVA light,98.6%
same,linearization of the plasmid compared to the 7-allyloxy ethers 14 and 58,plasmid pZeoSV DNA; plus UVA light,nearly five times greater linearization
same,effect on plasmid DNA (in words),"plasmid pZeoSV DNA; plus UVA light, alkaline gels",Generally similar results
same,effect on plasmid DNA (in words),"plasmid pZeoSV DNA; plus UVA light, neutral gels",concentration-dependent alteration in migration
"Cc1c(O)ccc2c(C(F)(F)F)cc(=O)oc12 [Compound 37, 4-trifluoromethyl-8-methyl-7-hydroxycoumarin]",photo-activity on keratinocyte growth (in words),PAM212 keratinocytes,inactive
"Cc1cc(=O)oc2c(C)c(O)c([N+](=O)[O-])cc12 [Compound 18, 4,8-dimethyl-6-nitro-7-hydroxycoumarin]",photo-activity on keratinocyte growth (in words),PAM212 keratinocytes,no photocytotoxicity
same,solubility,[3],100 µM
"C=CCOc1ccc2c(C)c(Br)c(=O)oc2c1C [Compound 58, 4,8-dimethyl-3-bromo-7-allyloxycoumarin]",Percentage of nicked plasmid,plasmid pZeoSV DNA; 1 μM coumarin plus UVA light,3.2%
same,Percentage of nicked plasmid,plasmid pZeoSV DNA; 10 μM coumarin plus UVA light,12.0%
same,Percentage of nicked plasmid,plasmid pZeoSV DNA; 100 μM coumarin plus UVA light,20.2%
same,effect on plasmid DNA (in words),"plasmid pZeoSV DNA; plus UVA light, neutral gels",concentration-dependent alteration in migration
